# The source made the active and inactive calls. The calls are words filed in the database; no cut-off is given here.
# Columns and labels:
# Jurkat [1] = assay: Cytotoxicity against human Jurkat T cells assessed as reduction in cell viability after 72 hrs by alamar blue assay; format: cell-based
# Procedure, shortened: (§1)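 Cells seeded at 2 × 10^4 cells/well and exposed to compound for 72 h. DMSO was the negative control and doxorubicin the positive control. AlamarBlue (1:10 dilution) was then added for 4 h at 37 °C, and absorbance was read at 590 nm.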
# K562 = assay: Cytotoxicity against human K562 cells assessed as reduction in cell viability after 72 hrs by alamar blue assay; format: cell-based; conditions: K562, 72 h; procedure, shortened: as §1
# HeLa = assay: Cytotoxicity against human HeLa cells assessed as reduction in cell viability after 72 hrs by alamar blue assay; format: cell-based; procedure, shortened: as §1
# Jurkat [2] = assay: Anti-inflammatory activity in PMA/ionomycin stimulated human Jurkat T cells assessed as reduction in IL-2 secretion at 20 uM preincubated for 20 mins followed by PMA/ionomycin stimulation measured after 12 hrs by ELISA; format: functional, cell-based
# Procedure, shortened: (§2)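 Jurkat T cells seeded at 1 × 10^5 cells/well and pretreated with compound for 20 min, then stimulated with PMA (40 nM) plus ionomycin (1 μM) for 12 h at 37 °C. DMSO was the negative control and FK506 (100 nM) the positive control. IL-2 in 100 μL supernatant was measured by sandwich ELISA with streptavidin detector and TMB substrate, read at 450 nm.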
# Jurkat [3] = assay: Anti-inflammatory activity in PMA/ionomycin stimulated human Jurkat T cells assessed as reduction in IL-2 secretion preincubated for 20 mins followed by PMA/ionomycin stimulation measured after 12 hrs by ELISA; format: functional, cell-based; procedure, shortened: as §2
Structure (SMILES),IC50 (Jurkat [1]) [µM],IC50 (K562) [µM],IC50 (HeLa) [µM],Activity (Jurkat [2]),IC50 (Jurkat [3]) [µM]
CCC(C)[C@H](NC(=O)c1cc(O)c2c(c1)C(=O)c1cc(O)cc(O)c1C2=O)C(=O)OC (some centres undefined),> 10,> 10,> 10,Active,12
CC(C)[C@H](NC(=O)c1cc(O)c2c(c1)C(=O)c1cc(O)cc(O)c1C2=O)C(=O)O,> 10,> 10,> 10,Active,
C[C@H](NC(=O)c1cc(O)c2c(c1)C(=O)c1cc(O)cc(O)c1C2=O)C(=O)O,> 10,> 10,> 10,Active,
O=C(O)c1cc(O)c2c(c1)C(=O)c1cc(O)cc(O)c1C2=O [EMODIC ACID],> 10,> 10,> 10,Active,
O=C1c2cc(CO)cc(O)c2C(=O)c2c1cc(O)c(Cl)c2O,> 10,> 10,> 10,,
CCC(C)[C@H](NC(=O)c1cc(O)c2c(c1)C(=O)c1cc(O)c(Cl)c(O)c1C2=O)C(=O)O (some centres undefined),> 10,> 10,> 10,Active,
C=CC[C@@H]1/C=C(\C)C[C@H](C)C[C@H](OC)[C@H]2O[C@@](O)(C(=O)C(=O)N3CCCC[C@H]3C(=O)O[C@H](/C(C)=C/[C@@H]3CC[C@@H](O)[C@H](OC)C3)[C@H](C)[C@@H](O)CC1=O)[C@H](C)C[C@@H]2OC [TACROLIMUS ANHYDROUS],,,,,5.8
COC(=O)[C@@H](NC(=O)c1cc(O)c2c(c1)C(=O)c1cc(O)cc(O)c1C2=O)C(C)C,> 10,> 10,> 10,Active,4.1
CC(C)C[C@H](NC(=O)c1cc(O)c2c(c1)C(=O)c1cc(O)c(Cl)c(O)c1C2=O)C(=O)O,> 10,> 10,> 10,Active,
CCC(C)[C@H](NC(=O)c1cc(O)c2c(c1)C(=O)c1cc(O)cc(O)c1C2=O)C(=O)O (some centres undefined),> 10,> 10,> 10,Active,5.4
CC(C)[C@H](NC(=O)c1cc(O)c2c(c1)C(=O)c1cc(O)c(Cl)c(O)c1C2=O)C(=O)O,> 10,> 10,> 10,Active,5.1

# — ChEMBL document CHEMBL4118058, “Amino Acid Conjugated Anthraquinones from the Marine-Derived Fungus Penicillium sp. SCSIO sof101” (J Nat Prod, 2017)
